Source: ChEMBL document CHEMBL1671862, “Impact of nucleoside reverse transcriptase inhibitors on mitochondrial DNA and RNA in human skeletal muscle cells” (Antimicrob Agents Chemother, 2008)

What was measured:
Format in all cases: tissue-based, Muscle tissue
[1] = Cytotoxicity against human skeletal muscle Myotube assessed as change in Tfam mitochondrial RNA level on day 5 by RT-PCR relative to untreated control
In short: (§1)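 Myoblasts at 70-80% confluence were differentiated into myotubes for 72 h in alpha-MEM with 10% FCS and penicillin/streptomycin. They were then treated with NRTIs at plasma Cmax levels (ddI 11.8, d4T 3.6, AZT 7.1, 3TC 8.3, ABV 3.0 μmol) for 5 days at 37°C, 5% CO2, with medium renewed every 2 days. mtDNA:nDNA, or RNA:G6PDH copies by real-time PCR, is expressed relative to untreated cells. Five repeats.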

[2] = Cytotoxicity against human skeletal muscle Myoblast assessed as change in MTCYB mitochondrial RNA level on day 2 by RT-PCR relative to untreated control
In short: (§2)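 Proliferating human skeletal muscle myoblasts were treated from 20-30% confluence in growth medium, with NRTIs dissolved in sterile water. Doses were plasma Cmax levels (ddI 11.8, d4T 3.6, AZT 7.1, 3TC 8.3, ABV 3.0 μmol), given singly or as combinations. Controls got medium only, and medium was renewed every 2 days at 37°C, 5% CO2. Real-time RT-PCR copies were normalized to G6PDH and expressed relative to untreated cells. Five repeats.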

[3] = Cytotoxicity against human skeletal muscle Myoblast assessed as change in POLG mitochondrial RNA level on day 2 by RT-PCR relative to untreated control; in short: as §2
[4] = Cytotoxicity against human skeletal muscle Myoblast assessed as change in POLG mitochondrial RNA level on day 5 by RT-PCR relative to untreated control; in short: as §2
[5] = Cytotoxicity against human skeletal muscle Myoblast assessed as increase in mitochondrial DNA on day 5 by RT-PCR relative to untreated control
In short: (§3)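 Myoblasts were treated from 20-30% confluence with NRTIs at plasma Cmax levels (ddI 11.8, d4T 3.6, AZT 7.1, 3TC 8.3, ABV 3.0 μmol), singly or combined. Medium was changed every 2 days at 37°C, 5% CO2, and cells were harvested on day 2 or 5. mtDNA and nDNA were measured by LightCycler real-time PCR in duplicate. The mtDNA:nDNA ratio is expressed relative to untreated cells. Five repeats.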

[6] = Cytotoxicity against human skeletal muscle Myotube assessed as change in POLG mitochondrial RNA level on day 5 by RT-PCR relative to untreated control; in short: as §1
[7] = Cytotoxicity against human skeletal muscle Myotube at 100 uL on day 5 by WST-1 assay
In short: (§4)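 After 5 days of NRTI treatment at Cmax levels, 100 μl WST-1 reagent was added per well and incubated 1 h at 37°C, 5% CO2. Supernatant absorbance was read at 450 nm in duplicate. Results are the ratio of treated to untreated wells, run in triplicate.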

[8] = Cytotoxicity against human skeletal muscle Myoblast assessed as change in Tfam mitochondrial RNA level on day 2 by RT-PCR relative to untreated control; in short: as §2
[9] = Cytotoxicity against human skeletal muscle Myoblast at 100 uL on day 5 by WST-1 assay; in short: as §4
[10] = Cytotoxicity against human skeletal muscle Myoblast assessed as change in MTCO3 mitochondrial RNA level on day 2 by RT-PCR relative to untreated control; in short: as §2
[11] = Cytotoxicity against human skeletal muscle Myoblast assessed as increase in mitochondrial DNA on day 2 by RT-PCR relative to untreated control; in short: as §3
[12] = Cytotoxicity against human skeletal muscle Myoblast assessed as change in Tfam mitochondrial RNA level on day 5 by RT-PCR relative to untreated control; in short: as §2
[13] = Cytotoxicity against human skeletal muscle Myoblast assessed as decrease in mitochondrial DNA on day 5 by RT-PCR relative to untreated control; in short: as §3
[14] = Cytotoxicity against human skeletal muscle Myotube assessed as decrease in mitochondrial DNA on day 5 by RT-PCR relative to untreated control; in short: as §1
[15] = Cytotoxicity against human skeletal muscle Myoblast assessed as decrease in mitochondrial DNA on day 2 by RT-PCR relative to untreated control; in short: as §3
[16] = Cytotoxicity against human skeletal muscle Myotube assessed as decrease in MTCYB mitochondrial RNA level on day 5 by RT-PCR relative to untreated control; in short: as §1
[17] = Cytotoxicity against human skeletal muscle Myoblast assessed as decrease in MTCYB mitochondrial RNA level on day 5 by RT-PCR relative to untreated control; in short: as §2
[18] = Cytotoxicity against human skeletal muscle Myotube assessed as decrease in MTCO3 mitochondrial RNA level on day 5 by RT-PCR relative to untreated control; in short: as §1

| SMILES | Activity [1] | Activity [2] | Activity [3] | Activity [4] | Ratio [5] | Activity [6] | Activity [7] | Activity [8] | Activity [9] | Activity [10] | Ratio [11] | Activity [12] | Ratio [13] | Ratio [14] | Ratio [15] | Ratio [16] | Ratio [17] | Ratio [18] |
| --- | --- | --- | --- | --- | --- | --- | --- | --- | --- | --- | --- | --- | --- | --- | --- | --- | --- | --- |
| Nc1nc(NC2CC2)c2ncn([C@H]3C=C[C@@H](CO)C3)c2n1.Nc1nc(NC2CC2)c2ncn([C@H]3C=C[C@@H](CO)C3)c2n1.O=S(=O)(O)O [ABACAVIR SULFATE] | Non-toxic | Non-toxic | Non-toxic | Non-toxic | 1.07 | Non-toxic | Non-toxic | Non-toxic | Non-toxic | Non-toxic | 1.19 | Non-toxic | – | – | – | – | – | – |
| O=c1[nH]cnc2c1ncn2[C@H]1CC[C@@H](CO)O1 [DIDANOSINE] | Non-toxic | Non-toxic | Non-toxic | Non-toxic | – | Non-toxic | Non-toxic | Non-toxic | Non-toxic | Non-toxic | – | Non-toxic | 0.22 | 0.5 | 0.51 | 0.66 | 0.51 | – |
| Nc1ccn([C@@H]2CS[C@H](CO)O2)c(=O)n1 [LAMIVUDINE] | Non-toxic | Non-toxic | Non-toxic | Non-toxic | 0.94 | Non-toxic | Non-toxic | Non-toxic | Non-toxic | Non-toxic | 1.16 | Non-toxic | – | – | – | – | – | – |
| Cc1cn([C@H]2C=C[C@@H](CO)O2)c(=O)[nH]c1=O [STAVUDINE] | Non-toxic | Non-toxic | Non-toxic | Non-toxic | 0.98 | Non-toxic | Non-toxic | Non-toxic | Non-toxic | Non-toxic | 1.2 | Non-toxic | – | – | – | – | – | 0.69 |
| Cc1cn([C@H]2C[C@H](N=[N+]=[N-])[C@@H](CO)O2)c(=O)[nH]c1=O [ZIDOVUDINE] | Non-toxic | Non-toxic | Non-toxic | Non-toxic | 1.14 | Non-toxic | Non-toxic | Non-toxic | Non-toxic | Non-toxic | 1.45 | Non-toxic | – | – | – | – | – | – |
